The values that follow come from ChEMBL document CHEMBL4706691, “Bicyclic Diazepinones as Dual Ligands of the α2δ-1 Subunit of Voltage-Gated Calcium Channels and the Norepinephrine Transporter” (J Med Chem, 2021).

The target in series [1] is Voltage-dependent calcium channel subunit alpha-2/delta-1 (Homo sapiens, UniProt P54289). Kind of series: Displacement of [3H]-gabapentin from human Cav alpha2delta1 expressed in CHO-K1 cell membranes incubated for 60 mins by scintillation counting method. More on the design: species or system Cell membrane. In outline:
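Nonspecific binding defined with 10 μM pregabalin. Test compounds at five concentrations in duplicate, giving Ki. Bound radioactivity collected by filtration on PEI-soaked GF/C, washed with cold 50 mM Tris-HCl, then scintillation counted.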

For series [2], the target named is T1, Sodium-dependent noradrenaline transporter (Homo sapiens, UniProt P23975). Briefly: Inhibition of human NET expressed in HEK293 cells assessed as reduction in ASP+ uptake incubated for 20 mins before ASP+ addition and measured after 90 mins by scintillation counting method.
In series [3] the target is Voltage-dependent calcium channel subunit alpha-2/delta-2 (Homo sapiens, UniProt Q9NY47). Kind of series: Displacement of [3H]-gabapentin from human Cav alpha2delta2 expressed in HEK293 cell membranes incubated for 60 mins by scintillation counting method.
Series [4] concerns the target T1, Sodium-dependent noradrenaline transporter. Briefly: Displacement of [3H]-nisoxetine from human NET expressed in HEK293 cell membranes incubated for 60 mins by scintillation counting method. A general note: Displacement assays read how much labelled ligand stays bound in the presence of the test substance.
Series [5] deals with T2, CYP1A2 (Homo sapiens, UniProt P05177).
T2 sequence (P05177 whole entry): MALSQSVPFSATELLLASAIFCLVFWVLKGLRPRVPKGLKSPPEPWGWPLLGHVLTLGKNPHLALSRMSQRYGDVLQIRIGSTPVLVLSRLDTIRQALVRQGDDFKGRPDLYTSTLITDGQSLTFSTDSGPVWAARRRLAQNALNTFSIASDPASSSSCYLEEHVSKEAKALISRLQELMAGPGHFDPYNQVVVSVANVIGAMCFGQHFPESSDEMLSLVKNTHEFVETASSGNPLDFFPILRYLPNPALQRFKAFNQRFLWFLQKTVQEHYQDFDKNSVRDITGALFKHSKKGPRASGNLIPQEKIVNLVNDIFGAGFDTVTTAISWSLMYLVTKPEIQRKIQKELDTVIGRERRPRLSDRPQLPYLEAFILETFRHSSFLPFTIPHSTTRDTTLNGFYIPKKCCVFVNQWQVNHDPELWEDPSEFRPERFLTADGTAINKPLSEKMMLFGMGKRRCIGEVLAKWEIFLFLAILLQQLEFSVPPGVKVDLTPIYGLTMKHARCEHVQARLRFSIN
Briefly: Inhibition of human CYP1A2 at 1 uM relative to control. Type of series: ADME.

For series [6], the target named is CYP2C19 (Homo sapiens, UniProt P33261). Kind of series: Inhibition of human CYP2C19 at 1 uM relative to control. Type of series: ADME.
The target of series [7] is CYP2C9 (Homo sapiens, UniProt P11712). Kind of series: Inhibition of human CYP2C9 at 1 uM relative to control. Type of series: ADME.
For series [8], the target named is CYP3A4 (Homo sapiens, UniProt P08684). Kind of series: Inhibition of human CYP3A4 at 1 uM relative to control. Type of series: ADME.
Series [9] concerns the target Voltage-gated inwardly rectifying potassium channel KCNH2 (Homo sapiens, UniProt Q12809). Briefly: Inhibition of human ERG.
For series [10], the target named is CYP2D6 (Homo sapiens, UniProt P10635). Briefly: Inhibition of human CYP2D6 at 1 uM relative to control. Type of series: ADME.
Series [11] is described as follows: Intrinsic clearance in rat liver microsomes.
A short description of series [12]: Intrinsic clearance in human liver microsomes. On the technique in general: Liver microsomes are a subcellular fraction often used to study metabolism.

T1 sequence (P23975 whole entry): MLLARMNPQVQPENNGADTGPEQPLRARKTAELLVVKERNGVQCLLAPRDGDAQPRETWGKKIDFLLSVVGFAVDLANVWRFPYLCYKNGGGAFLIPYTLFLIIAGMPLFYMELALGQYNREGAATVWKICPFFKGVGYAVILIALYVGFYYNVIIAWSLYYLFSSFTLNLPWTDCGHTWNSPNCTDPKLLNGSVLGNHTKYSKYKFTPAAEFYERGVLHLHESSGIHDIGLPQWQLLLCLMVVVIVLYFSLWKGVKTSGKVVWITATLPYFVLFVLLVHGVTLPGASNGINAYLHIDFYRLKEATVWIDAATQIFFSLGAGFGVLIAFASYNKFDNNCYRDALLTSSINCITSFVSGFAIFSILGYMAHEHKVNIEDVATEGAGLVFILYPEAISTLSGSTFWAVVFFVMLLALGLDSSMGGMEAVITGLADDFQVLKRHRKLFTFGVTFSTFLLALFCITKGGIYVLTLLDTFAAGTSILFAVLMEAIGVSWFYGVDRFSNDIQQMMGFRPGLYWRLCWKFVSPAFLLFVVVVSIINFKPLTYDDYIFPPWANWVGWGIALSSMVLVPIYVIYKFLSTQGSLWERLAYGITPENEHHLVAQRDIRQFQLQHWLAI
Sequence of CYP2C9 (P11712 whole entry): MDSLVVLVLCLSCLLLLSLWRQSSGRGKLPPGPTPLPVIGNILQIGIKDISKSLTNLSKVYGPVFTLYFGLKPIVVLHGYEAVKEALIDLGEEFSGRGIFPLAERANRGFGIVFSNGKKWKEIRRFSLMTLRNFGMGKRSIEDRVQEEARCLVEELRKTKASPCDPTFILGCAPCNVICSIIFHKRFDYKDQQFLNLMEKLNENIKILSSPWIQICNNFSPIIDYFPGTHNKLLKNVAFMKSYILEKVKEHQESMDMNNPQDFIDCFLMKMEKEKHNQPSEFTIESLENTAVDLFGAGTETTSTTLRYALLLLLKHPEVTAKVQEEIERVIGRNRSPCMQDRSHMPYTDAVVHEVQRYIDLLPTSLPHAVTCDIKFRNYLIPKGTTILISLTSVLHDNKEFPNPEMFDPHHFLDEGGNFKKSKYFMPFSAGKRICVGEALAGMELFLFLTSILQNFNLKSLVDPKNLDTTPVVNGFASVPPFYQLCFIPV
Sequence of CYP3A4 (P08684 whole entry): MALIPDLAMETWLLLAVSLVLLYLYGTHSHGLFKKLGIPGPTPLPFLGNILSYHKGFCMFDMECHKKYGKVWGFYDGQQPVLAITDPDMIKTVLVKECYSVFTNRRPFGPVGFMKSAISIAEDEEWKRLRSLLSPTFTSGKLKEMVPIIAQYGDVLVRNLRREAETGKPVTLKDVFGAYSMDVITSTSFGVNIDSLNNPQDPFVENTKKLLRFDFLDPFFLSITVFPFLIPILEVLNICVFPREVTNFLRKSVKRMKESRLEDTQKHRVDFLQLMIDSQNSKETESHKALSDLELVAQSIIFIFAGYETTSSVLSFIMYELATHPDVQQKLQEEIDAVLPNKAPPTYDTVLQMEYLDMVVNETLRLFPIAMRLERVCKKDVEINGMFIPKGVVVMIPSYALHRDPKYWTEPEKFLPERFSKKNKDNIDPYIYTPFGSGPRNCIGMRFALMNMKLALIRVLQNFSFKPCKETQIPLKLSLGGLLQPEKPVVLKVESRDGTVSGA
Sequence of CYP2C19 (P33261 whole entry): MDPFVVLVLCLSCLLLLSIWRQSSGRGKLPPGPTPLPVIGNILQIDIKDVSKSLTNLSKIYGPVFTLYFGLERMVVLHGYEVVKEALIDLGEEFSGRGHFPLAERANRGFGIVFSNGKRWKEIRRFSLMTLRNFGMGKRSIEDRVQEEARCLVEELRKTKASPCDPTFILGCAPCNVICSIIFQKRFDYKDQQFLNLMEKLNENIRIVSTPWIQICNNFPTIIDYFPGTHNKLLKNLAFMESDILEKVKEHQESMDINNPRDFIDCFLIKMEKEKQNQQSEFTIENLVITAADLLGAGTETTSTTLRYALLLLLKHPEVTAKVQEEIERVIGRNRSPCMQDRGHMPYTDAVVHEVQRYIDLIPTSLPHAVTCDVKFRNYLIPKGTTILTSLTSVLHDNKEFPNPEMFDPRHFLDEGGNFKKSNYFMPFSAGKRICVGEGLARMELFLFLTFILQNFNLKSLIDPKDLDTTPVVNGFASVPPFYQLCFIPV
Sequence of Voltage-gated inwardly rectifying potassium channel KCNH2 (Q12809 whole entry): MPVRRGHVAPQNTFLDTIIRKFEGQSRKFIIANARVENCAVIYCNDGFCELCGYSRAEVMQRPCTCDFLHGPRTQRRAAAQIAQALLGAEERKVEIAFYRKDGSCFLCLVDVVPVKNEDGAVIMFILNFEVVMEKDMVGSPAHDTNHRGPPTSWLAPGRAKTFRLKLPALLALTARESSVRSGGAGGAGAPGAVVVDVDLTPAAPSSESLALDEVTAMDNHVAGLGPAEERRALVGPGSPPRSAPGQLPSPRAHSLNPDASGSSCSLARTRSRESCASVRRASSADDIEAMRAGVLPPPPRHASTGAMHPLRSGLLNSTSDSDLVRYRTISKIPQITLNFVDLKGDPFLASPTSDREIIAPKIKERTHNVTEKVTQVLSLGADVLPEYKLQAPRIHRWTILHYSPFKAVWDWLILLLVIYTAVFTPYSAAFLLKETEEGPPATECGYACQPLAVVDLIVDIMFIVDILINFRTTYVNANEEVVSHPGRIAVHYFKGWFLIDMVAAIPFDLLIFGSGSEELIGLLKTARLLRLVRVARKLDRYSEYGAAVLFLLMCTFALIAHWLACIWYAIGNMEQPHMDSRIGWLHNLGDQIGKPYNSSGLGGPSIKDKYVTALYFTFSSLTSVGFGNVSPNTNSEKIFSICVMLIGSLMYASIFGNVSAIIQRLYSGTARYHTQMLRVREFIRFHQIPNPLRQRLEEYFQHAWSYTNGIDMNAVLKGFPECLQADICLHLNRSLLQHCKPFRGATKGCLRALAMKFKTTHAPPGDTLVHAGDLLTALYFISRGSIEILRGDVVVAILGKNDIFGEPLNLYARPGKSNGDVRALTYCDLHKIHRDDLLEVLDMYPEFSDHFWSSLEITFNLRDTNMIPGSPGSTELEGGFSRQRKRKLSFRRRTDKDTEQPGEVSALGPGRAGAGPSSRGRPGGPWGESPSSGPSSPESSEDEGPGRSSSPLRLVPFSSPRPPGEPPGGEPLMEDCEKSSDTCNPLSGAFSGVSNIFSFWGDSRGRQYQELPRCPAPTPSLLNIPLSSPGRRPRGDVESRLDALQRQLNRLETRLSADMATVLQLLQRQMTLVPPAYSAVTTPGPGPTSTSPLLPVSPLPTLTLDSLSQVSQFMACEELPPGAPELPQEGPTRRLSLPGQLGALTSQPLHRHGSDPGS
Sequence of CYP2D6 (P10635 whole entry): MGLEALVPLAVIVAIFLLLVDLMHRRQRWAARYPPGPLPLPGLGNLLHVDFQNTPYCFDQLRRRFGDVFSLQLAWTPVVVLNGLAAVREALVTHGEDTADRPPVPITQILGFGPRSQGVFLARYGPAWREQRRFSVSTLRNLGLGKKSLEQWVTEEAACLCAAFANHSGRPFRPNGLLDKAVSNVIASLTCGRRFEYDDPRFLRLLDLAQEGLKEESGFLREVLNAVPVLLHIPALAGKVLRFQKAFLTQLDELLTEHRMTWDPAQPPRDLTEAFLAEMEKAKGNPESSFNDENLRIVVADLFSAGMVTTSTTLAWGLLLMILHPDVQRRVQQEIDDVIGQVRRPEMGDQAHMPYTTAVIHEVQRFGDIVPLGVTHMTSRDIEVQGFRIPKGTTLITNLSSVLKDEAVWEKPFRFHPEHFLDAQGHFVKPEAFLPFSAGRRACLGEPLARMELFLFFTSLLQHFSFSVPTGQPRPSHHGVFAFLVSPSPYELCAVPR
Sequence of Voltage-dependent calcium channel subunit alpha-2/delta-1 (P54289 25-956 limits assumed): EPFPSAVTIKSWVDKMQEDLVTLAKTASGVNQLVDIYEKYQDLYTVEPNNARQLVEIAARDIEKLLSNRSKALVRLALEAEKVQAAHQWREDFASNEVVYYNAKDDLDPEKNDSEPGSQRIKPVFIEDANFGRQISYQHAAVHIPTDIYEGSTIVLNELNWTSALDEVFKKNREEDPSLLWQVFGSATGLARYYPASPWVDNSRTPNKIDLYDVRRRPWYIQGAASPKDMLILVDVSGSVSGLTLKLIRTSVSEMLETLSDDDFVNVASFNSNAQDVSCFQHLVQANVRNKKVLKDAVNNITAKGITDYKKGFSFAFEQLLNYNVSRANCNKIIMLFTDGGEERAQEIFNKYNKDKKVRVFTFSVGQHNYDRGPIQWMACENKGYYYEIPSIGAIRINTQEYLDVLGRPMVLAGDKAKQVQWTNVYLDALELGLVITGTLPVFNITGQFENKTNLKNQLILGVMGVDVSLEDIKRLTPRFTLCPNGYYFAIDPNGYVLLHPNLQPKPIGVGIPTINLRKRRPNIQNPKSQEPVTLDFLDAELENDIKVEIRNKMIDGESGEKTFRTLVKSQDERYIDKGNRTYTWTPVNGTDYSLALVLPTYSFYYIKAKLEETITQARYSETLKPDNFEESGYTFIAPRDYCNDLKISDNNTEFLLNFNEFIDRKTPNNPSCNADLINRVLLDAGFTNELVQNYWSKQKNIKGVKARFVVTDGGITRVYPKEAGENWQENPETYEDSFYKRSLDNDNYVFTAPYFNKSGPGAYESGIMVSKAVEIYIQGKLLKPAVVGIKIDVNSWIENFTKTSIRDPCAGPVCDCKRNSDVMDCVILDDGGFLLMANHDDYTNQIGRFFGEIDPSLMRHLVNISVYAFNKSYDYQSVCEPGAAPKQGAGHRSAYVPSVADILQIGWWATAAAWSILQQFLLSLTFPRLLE
Sequence of Voltage-dependent calcium channel subunit alpha-2/delta-1 (P54289 957-1103 limits assumed): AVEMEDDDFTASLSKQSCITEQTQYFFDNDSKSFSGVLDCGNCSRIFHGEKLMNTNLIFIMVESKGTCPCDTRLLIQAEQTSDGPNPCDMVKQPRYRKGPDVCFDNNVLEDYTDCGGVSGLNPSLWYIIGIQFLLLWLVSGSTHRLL

The term Ki denotes a dissociation constant, usually derived from enzyme kinetics or from competition with a known ligand. Broadly, the IC50 is the point on the concentration scale where inhibition reaches its midpoint. Regarding `CCNc1ncc2c(n1)N1CCC[C@H]1CN(c1cccc(-c3noc(C)n3)c1)C2=O`, the Ki in [1] was 0.011 µM; in [3], 2.15 µM; in series [4], greater than 10 µM. For the same molecule, the IC50 in series [2] was greater than 10 µM.

In the case of `CNc1ncc2c(n1)N(C)CCN(c1cccc(-c3nnc(C)o3)c1)C2=O`, the Ki in [1] was 0.244 µM; in series [3], greater than 10 µM; in series [4], greater than 10 µM. The IC50 in series [2] is greater than 10 µM.

For orientation: inhibition means the percentage by which the read-out fell short of the control. Low readings indicate a response near the control, high ones a response far below the control. On to `CNCC[C@H](Oc1cccc(N2CCN(C)c3nc(N)ncc3C2=O)c1)c1cccs1`, for which the inhibition at 1 µM in series [5], in series [6], in series [7], in series [8] and in [10] was less than 50% throughout. In series [9], this molecule showed an IC50 greater than 10 µM.

Regarding `CNCC[C@@H](Oc1cccc(N2CCN(C)CCC2=O)c1)c1cccs1`, the Ki in [1] was 0.606 µM.

For the molecule `CNCCC(Oc1cccc(N2CCN(C)c3cccnc3C2=O)c1)c1cccs1` (stereo not drawn), the Ki in series [1] was determined as 1.25 µM.

As to `CNCCC(Oc1cccc(N2CCN(C)c3cnccc3C2=O)c1)c1cccs1` (stereo not drawn), in series [1], the inhibitory constant (Ki) stood at 0.208 µM.

Turning to `CCNc1ncc2c(n1)N(C)CCN(c1ccccc1OC(CCNC)c1ccccc1)C2=O` (stereo not drawn), the Ki is 3.49 µM in series [1] and greater than 10 µM in series [4]. For the same molecule, in series [2], the IC50 was greater than 10 µM.

In the case of `CCNc1ncc2c(n1)N1CCC[C@@H]1CN(c1cccc(OC(CCNC)c3ccccc3)c1)C2=O` (stereo partly drawn), the Ki in [1] was 0.187 µM.

`CNCC[C@H](Oc1cccc(N2CCN(C)CCC2=O)c1)c1cccs1`: in series [1], the Ki stood at 2.8 µM.

As to `CCN(C)c1ncc2c(n1)N(C)CCN(c1cccc(-c3nnc(C)o3)c1)C2=O`, the Ki in series [1] and in series [4] was greater than 10 µM each time. Besides, the IC50 in series [2] is greater than 10 µM.

Consider `CCNc1ncc2c(n1)N1CCC[C@H]1CN(c1cccc(OC(CCNC)c3ccccc3)c1)C2=O` (stereo partly drawn), for which the Ki in series [1] was found to be 0.336 µM.

One may read the microsomal CLint as the capacity of the preparation to metabolise the compound, expressed as a volume cleared per time. Consider `CCNc1ncc2c(n1)N(C)CCN(c1cccc(-c3nnc(C)o3)c1)C2=O`, for which the inhibition at 1 µM in series [5], in series [6], in series [7], in series [8] and in series [10] was less than 50% in each case. Besides, the Ki in [1] was 0.081 µM; in [3] it was 2.97 µM; in series [4], greater than 10 µM. Also, the IC50 in series [2] and in series [9] was greater than 10 µM each time. The microsomal CLint in [11] and in [12] was less than 5 µL/min/mg in each case.

On to `CNCCC(Oc1cccc(N2CCN(C)c3ccccc3C2=O)c1)c1cccs1` (stereo not drawn), for which, in series [1], the Ki came out at 0.833 µM.

With `CCNc1ncc(C(=O)N(C)c2cccc(OC(CCNC)c3ccccc3)c2)cn1` (stereo not drawn), the Ki in series [1] and in series [4] was greater than 10 µM throughout. For the same molecule, the IC50 in [2] is greater than 10 µM.

`CSc1ncc2c(n1)N(C)CCN(c1cccc(-c3nnc(C)o3)c1)C2=O`: the Ki in [1], in series [3] and in [4] was greater than 10 µM in each case. Also, the IC50 in series [2] is greater than 10 µM.

Consider `CCNc1ncc2c(n1)N(CC)CCN(c1cccc(-c3nnc(C)o3)c1)C2=O`, for which the Ki in series [1] was 0.178 µM; in series [4] it was greater than 10 µM. In series [2], the IC50 was greater than 10 µM.

With `COCCNc1ncc2c(n1)N(C)CCN(c1cccc(-c3nnc(C)o3)c1)C2=O`, the Ki in series [1] and in series [4] was greater than 10 µM in each case. For the same molecule, in series [2], the IC50 is greater than 10 µM.

On to `CNCC[C@H](Oc1cccc(N2CCN(C)c3ncccc3C2=O)c1)c1cccs1`, for which the inhibition at 1 µM in [5], in series [6], in [7], in series [8] and in series [10] was less than 50% throughout. Further, the IC50 in series [9] is greater than 10 µM.

With `CCNc1ncc2c(n1)N(C)CCN(c1cccc(-c3nnc(C)o3)c1)C2`, the values for the Ki in [1] and in [4] were 1.03 µM and greater than 10 µM, respectively. The IC50 in series [2] is greater than 10 µM.

For the molecule `CCNc1ncc2c(n1)N(C)CCN(c1ccccc1COC(CCNC)c1ccccc1)C2=O` (stereo not drawn), the Ki in series [1] and in series [4] was greater than 10 µM throughout. Also, the IC50 in [2] is greater than 10 µM.

Turning to `CC(C)C[C@H](CN)CC(=O)O` [PREGABALIN], the values for the Ki in series [1], in series [3] and in [4] were 0.019 µM, 0.099 µM and greater than 10 µM, respectively. Also, in series [2], the IC50 was greater than 10 µM.
